Reference: ChEMBL document CHEMBL1135567, “Synthesis and structure-activity relationships of an orally available and long-acting analgesic peptide, N(alpha)-amidino-Tyr-D-Arg-Phe-MebetaAla-OH (ADAMB)” (J Med Chem, 2002)

How the values were obtained:
[1] = system: Mus musculus; experiment: In vivo antinociceptive activity expressed as ED50 administered perorally for tail pressure test in mice; conditions: po
[2] = system: Mus musculus; experiment: (§1) In vivo antinociceptive activity expressed as ED50 administered perorally for tail pressure test; conditions: po
[3] = system: Mus musculus; experiment: as §1; conditions: po; remark: listed apart in the source
[4] = Ratio of ED50 value administered subcutaneously to that of perorally.; type: functional
In short: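 Mouse tail pressure test ED50 values obtained after sc and po dosing by Litchfield–Wilcoxon at peak activity. The sc ED50 divided by the po ED50 is expressed as a percentage.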

CN1CC[C@]23c4c5ccc(O)c4O[C@H]2[C@@H](O)C=C[C@H]3[C@H]1C5 [MORPHINE]
ED50 [1]: 3.3 mg/kg
ED50 [2]: 15 mg/kg
ED50 [3]: 1.7 mg/kg
Ratio [4]: 15
